# Measured values from different studies.
# Lines come from different studies, so protocols differ.
# ALK: ALK tyrosine kinase receptor (ALK, Homo sapiens, UniProt Q9UM73)
# ALK C1156Y: ALK tyrosine kinase receptor (ALK, Homo sapiens, UniProt Q9UM73, C1156Y)
# ALK L1196M: ALK tyrosine kinase receptor (ALK, Homo sapiens, UniProt Q9UM73, L1196M)
Compound,target,read-out,mode,method,concentration,measurement,result
C#Cc1cnc(Nc2ccc(CO)cc2)nc1Nc1ccccc1C(=O)NC,ALK,enzyme activity,inhibitor,radiometric,1 µM,remaining activity,2.4%
Cc1ccc(NC(=O)c2ccnc(C(F)(F)F)c2)cc1-c1cc(OCCO)nc(N2CCOCC2)c1,ALK C1156Y,binding,,,1 µM,remaining binding,100%
CC#CC(=O)N1CCC[C@H]1c1nc(-c2ccc(C(=O)Nc3ccccn3)cc2)c2c(N)nccn12,ALK L1196M,enzyme activity,inhibitor,,1 µM,inhibition,11%
CN1CCN(C(=O)c2ccc(NC(=O)Nc3ccc(N(C)c4ccnc(Nc5ccc(CS(C)(=O)=O)cc5)n4)cc3)cc2)CC1,ALK C1156Y,binding,,,1 µM,remaining binding,64%
C#Cc1cnc(Nc2ccc(CO)nc2)nc1Nc1ccccc1S(C)(=O)=NC#N (centres unmarked),ALK,enzyme activity,inhibitor,radiometric,1 µM,remaining activity,18.9%
N#Cc1ccc(NC(=O)Nc2ccccc2)cc1,ALK,cell-free assay,,competition with immobilised ligand,25 µM,remaining binding,76%
C=CC(=O)N1CCC([C@@H]2CCNc3c(C(N)=O)c(-c4ccc(Oc5ccccc5)cc4)nn32)CC1,ALK,cell-free assay,,,1 µM,inhibition,5%
COc1ccc2[nH]c3c4[nH]c5ccc(OC)cc5c4c4c(c3c2c1)C(=O)NC4=O,ALK,binding,,,1 µM,remaining binding,55%
CO[C@@H]1[C@H](N(C)C(=O)c2ccccc2)C[C@H]2O[C@]1(C)n1c3ccccc3c3c4c(c5c6ccccc6n2c5c31)C(=O)NC4,ALK L1196M,enzyme activity,inhibitor,,1 µM,inhibition,42%
C1=C/COCc2cc(ccc2OCCN2CCCC2)Nc2nccc(n2)-c2cccc(c2)COC/1,ALK C1156Y,binding,,,0.1 µM,remaining binding,97%
CS(=O)(=NC#N)c1ccccc1Nc1nc(Nc2ccnc(CO)c2)ncc1Cl (centres unmarked),ALK,enzyme activity,inhibitor,radiometric,1 µM,remaining activity,36.7%
CCCCC(=O)Nc1ccc(-c2ccc3ncn(CCC)c(=O)c3c2)cn1,ALK C1156Y,binding,,competition with immobilised ligand,0.5 µM,remaining binding,100%
CNC(=O)c1ccccc1Nc1nc(Nc2ccc(CO)cc2)ncc1Cl,ALK,enzyme activity,inhibitor,radiometric,1 µM,remaining activity,1.07%
C[C@H]1CC[C@H](n2c3cnccc3c3cnc(Nc4ccc5c(n4)CCN(C(=O)CO)C5)nc32)CC1,ALK,binding,,,1 µM,remaining binding,84%
